Experimental data from the M2OR odorant receptor database.

Molecular target: T1, UniProt Q8VGL7
T1 sequence (whole entry): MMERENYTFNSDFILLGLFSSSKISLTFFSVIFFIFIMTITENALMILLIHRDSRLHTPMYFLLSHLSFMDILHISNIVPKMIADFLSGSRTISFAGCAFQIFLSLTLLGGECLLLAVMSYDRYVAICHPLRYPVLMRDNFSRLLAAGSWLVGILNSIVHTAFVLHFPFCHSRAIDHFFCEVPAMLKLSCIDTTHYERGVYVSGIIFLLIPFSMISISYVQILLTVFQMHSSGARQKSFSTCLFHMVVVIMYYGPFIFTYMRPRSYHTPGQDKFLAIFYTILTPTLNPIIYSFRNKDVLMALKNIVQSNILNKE
Conditions: stereoisomer not certain
Procedure, shortened: (§1)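 Assay methods differ from source to source, frequently being transient luciferase assays in mammalian cell lines. For each receptor–molecule pair, the label responsive (active) applies when the original authors judged the measured signal statistically different from baseline, and non-responsive (inactive) applies otherwise.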

Compound | odorant receptor agonist call
CCC1CCC(=O)O1 (configuration not stated) | inactive
C=CCc1ccccc1 | inactive
C=CCOC(=O)Cc1ccccc1 | inactive
O=c1cc(O)c2ccccc2o1 | inactive

Molecular target: T2, UniProt Q8VGM2
T2 sequence (whole entry): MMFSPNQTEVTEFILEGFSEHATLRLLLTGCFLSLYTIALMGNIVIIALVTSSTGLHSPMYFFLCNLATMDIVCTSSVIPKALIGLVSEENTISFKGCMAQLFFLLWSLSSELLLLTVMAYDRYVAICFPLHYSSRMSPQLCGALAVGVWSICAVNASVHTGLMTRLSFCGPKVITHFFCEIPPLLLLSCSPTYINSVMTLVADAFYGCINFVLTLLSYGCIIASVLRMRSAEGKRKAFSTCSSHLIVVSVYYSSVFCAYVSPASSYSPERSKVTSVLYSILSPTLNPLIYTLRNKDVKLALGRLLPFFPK
Conditions: stereoisomer not certain
Procedure, shortened: as §1

Compound | odorant receptor agonist call
CCC1CCC(=O)O1 (configuration not stated) | inactive
C=CCc1ccccc1 | inactive
C=CCOC(=O)Cc1ccccc1 | inactive
O=c1cc(O)c2ccccc2o1 | inactive

Molecular target: T3, UniProt Q8VGP6
T3 sequence (whole entry): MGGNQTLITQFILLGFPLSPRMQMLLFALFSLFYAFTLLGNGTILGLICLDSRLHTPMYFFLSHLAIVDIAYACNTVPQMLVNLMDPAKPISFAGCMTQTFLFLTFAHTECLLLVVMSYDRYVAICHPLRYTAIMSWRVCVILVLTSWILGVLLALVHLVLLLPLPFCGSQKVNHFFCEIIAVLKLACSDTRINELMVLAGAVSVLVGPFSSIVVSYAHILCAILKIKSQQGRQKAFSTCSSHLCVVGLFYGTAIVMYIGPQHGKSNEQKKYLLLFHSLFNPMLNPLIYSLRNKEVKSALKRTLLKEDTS
Conditions: stereoisomer not certain
Procedure, shortened: as §1

Compound | odorant receptor agonist call
CCC1CCC(=O)O1 (configuration not stated) | inactive
C=CCc1ccccc1 | inactive
C=CCOC(=O)Cc1ccccc1 | active
O=c1cc(O)c2ccccc2o1 | inactive

Molecular target: T4, UniProt Q8VGQ3
T4 sequence (whole entry): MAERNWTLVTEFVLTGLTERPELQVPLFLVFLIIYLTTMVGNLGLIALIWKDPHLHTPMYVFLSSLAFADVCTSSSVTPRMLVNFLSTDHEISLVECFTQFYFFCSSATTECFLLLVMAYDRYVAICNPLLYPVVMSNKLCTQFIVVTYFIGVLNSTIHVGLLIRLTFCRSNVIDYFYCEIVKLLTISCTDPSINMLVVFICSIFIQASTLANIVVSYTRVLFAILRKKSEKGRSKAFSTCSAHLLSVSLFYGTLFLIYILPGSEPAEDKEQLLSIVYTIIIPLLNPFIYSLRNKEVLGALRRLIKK
Conditions: stereoisomer not certain
Procedure, shortened: as §1

Compound | odorant receptor agonist call
CCC1CCC(=O)O1 (configuration not stated) | inactive
C=CCc1ccccc1 | inactive
C=CCOC(=O)Cc1ccccc1 | inactive
O=c1cc(O)c2ccccc2o1 | inactive

Molecular target: T5, UniProt Q8VGT4
T5 sequence (whole entry): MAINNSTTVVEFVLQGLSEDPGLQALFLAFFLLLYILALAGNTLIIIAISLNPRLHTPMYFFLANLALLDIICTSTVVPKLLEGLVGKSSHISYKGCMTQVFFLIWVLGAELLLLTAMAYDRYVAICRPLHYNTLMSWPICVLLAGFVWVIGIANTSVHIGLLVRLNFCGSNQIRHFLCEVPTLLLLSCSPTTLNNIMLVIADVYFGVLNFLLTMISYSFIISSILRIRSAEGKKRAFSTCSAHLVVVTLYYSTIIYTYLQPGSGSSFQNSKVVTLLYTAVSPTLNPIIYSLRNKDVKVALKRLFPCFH
Conditions: stereoisomer not certain
Procedure, shortened: as §1

Compound | odorant receptor agonist call
CCC1CCC(=O)O1 (configuration not stated) | inactive
C=CCc1ccccc1 | inactive
C=CCOC(=O)Cc1ccccc1 | inactive
O=c1cc(O)c2ccccc2o1 | inactive

Molecular target: T6, UniProt Q8VGU3
T6 sequence (whole entry): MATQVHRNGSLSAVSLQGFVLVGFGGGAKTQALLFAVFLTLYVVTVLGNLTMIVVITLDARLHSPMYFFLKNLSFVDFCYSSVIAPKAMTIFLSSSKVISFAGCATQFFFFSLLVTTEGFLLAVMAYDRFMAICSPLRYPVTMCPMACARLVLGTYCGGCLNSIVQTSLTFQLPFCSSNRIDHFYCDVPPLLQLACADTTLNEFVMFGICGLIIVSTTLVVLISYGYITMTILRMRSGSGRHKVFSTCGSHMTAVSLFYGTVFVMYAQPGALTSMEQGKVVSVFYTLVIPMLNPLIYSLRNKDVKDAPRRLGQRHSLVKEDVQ
Conditions: stereoisomer not certain
Procedure, shortened: as §1

Compound | odorant receptor agonist call
Cc1ccc(OC(=O)Cc2ccccc2)cc1 | inactive
O=CC=Cc1ccccc1 | inactive
OCc1ccc2c(c1)OCO2 | inactive
O=Cc1ccccc1 | inactive
COc1ccc(C=O)cc1 | inactive
CC(C=O)Cc1ccc2c(c1)OCO2 (configuration not stated) | inactive
C=CCOC(=O)Cc1ccccc1 | inactive
O=c1cc(O)c2ccccc2o1 | inactive
O=Cc1ccc2c(c1)OCO2 | inactive
CCCCCCC(Br)C(=O)O (configuration not stated) | inactive
C=C(C)C1CC=C(C=O)CC1 (configuration not stated) | inactive
CCCCC(Br)C(=O)O (configuration not stated) | inactive
Oc1ccccc1Br | inactive
CSSC | inactive

Molecular target: T7, UniProt Q8VGV1
T7 sequence (whole entry): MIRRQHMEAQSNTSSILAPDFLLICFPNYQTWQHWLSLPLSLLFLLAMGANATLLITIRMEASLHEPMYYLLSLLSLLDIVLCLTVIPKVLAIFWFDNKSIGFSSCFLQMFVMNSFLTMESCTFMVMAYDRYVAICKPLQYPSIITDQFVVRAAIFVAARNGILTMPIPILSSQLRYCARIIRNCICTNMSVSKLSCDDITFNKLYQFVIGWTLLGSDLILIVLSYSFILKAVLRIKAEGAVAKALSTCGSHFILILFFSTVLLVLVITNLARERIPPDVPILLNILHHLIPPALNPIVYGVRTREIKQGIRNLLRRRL
Conditions: stereoisomer not certain
Procedure, shortened: as §1

Compound | odorant receptor agonist call
CCC1CCC(=O)O1 (configuration not stated) | inactive
C=CCc1ccccc1 | inactive
C=CCOC(=O)Cc1ccccc1 | inactive
O=c1cc(O)c2ccccc2o1 | inactive

Molecular target: T8, UniProt Q8VGV7
T8 sequence (whole entry): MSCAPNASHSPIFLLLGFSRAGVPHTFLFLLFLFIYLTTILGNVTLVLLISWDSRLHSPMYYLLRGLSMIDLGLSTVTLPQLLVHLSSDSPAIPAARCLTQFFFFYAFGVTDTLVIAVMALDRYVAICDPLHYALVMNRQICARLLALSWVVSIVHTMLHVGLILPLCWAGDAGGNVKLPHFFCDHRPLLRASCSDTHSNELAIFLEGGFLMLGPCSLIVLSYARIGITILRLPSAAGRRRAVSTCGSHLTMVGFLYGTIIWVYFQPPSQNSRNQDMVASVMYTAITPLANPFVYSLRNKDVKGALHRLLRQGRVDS
Conditions: stereoisomer not certain
Procedure, shortened: as §1

Compound | odorant receptor agonist call
Cc1ccc(OC(=O)Cc2ccccc2)cc1 | inactive
O=CC=Cc1ccccc1 | inactive
OCc1ccc2c(c1)OCO2 | inactive
O=Cc1ccccc1 | inactive
COc1ccc(C=O)cc1 | inactive
CC(C=O)Cc1ccc2c(c1)OCO2 (configuration not stated) | inactive
C=CCOC(=O)Cc1ccccc1 | inactive
O=c1cc(O)c2ccccc2o1 | inactive
O=Cc1ccc2c(c1)OCO2 | inactive
CCCCCCC(Br)C(=O)O (configuration not stated) | inactive
C=C(C)C1CC=C(C=O)CC1 (configuration not stated) | inactive
CCCCC(Br)C(=O)O (configuration not stated) | inactive
Oc1ccccc1Br | inactive
CSSC | inactive
